This is an account of results in ChEMBL document CHEMBL1143052, “Synthesis, antimicrobial, and QSAR studies of substituted benzamides” (2007).

In one experiment the test system is Bacillus subtilis. Kind of experiment: Antibacterial activity against Bacillus subtilis MTCC 2063 after 24 hrs. In kind it is functional. Summed up:
(§1)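 Serial broth dilution in double-strength nutrient broth-I.P. Bacteria were grown for 24 h at 37 °C. A DMSO stock was diluted into 1 mL broth tubes to span 5–0.156, then inoculated with a saline suspension of the organism. Tubes were incubated at 37 °C for 24 h and MIC was read. Extra dilutions of the stock then set the exact MIC.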

In the next experiment the test system is Escherichia coli. Briefly: Antibacterial activity against Escherichia coli MTCC 1652 after 24 hrs. It is filed as functional. Summed up: as §1
The next experiment has as its system Aspergillus ficuum. Briefly: Antifungal activity against Aspergillus ficuum MTCC 8184 by serial dilution method. In kind it is functional. Summed up: (§2)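 Broth serial dilution against the fungus in Sabouraud dextrose broth-I.P., run like the antibacterial assay. Compounds came from a DMSO stock, and MIC was determined.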
In another experiment the test system is Aspergillus parasiticus. Briefly: Antifungal activity against Aspergillus parasiticus MTCC 8189 by serial dilution method. In kind it is functional. Summed up: as §2
The next experiment relates to Staphylococcus aureus. Briefly: Antibacterial activity against Staphylococcus aureus MTCC 2901 after 24 hrs.

Turning to `O=C(Nc1ccc(O)cc1)c1ccccc1O` [OSALMID], the “pMIC, log(1/MIC)” value came to 0.96 in the experiment with Bacillus subtilis and 1.2 in the experiment with Escherichia coli. The “-log(1/MIC)” value in the experiment with Aspergillus ficuum was 1.56; with Aspergillus parasiticus, 1.26; in the experiment with Staphylococcus aureus it was 1.26.
On to `O=C(Nc1ccccc1O)c1cc([N+](=O)[O-])cc([N+](=O)[O-])c1`, for which the “pMIC, log(1/MIC)” value with Bacillus subtilis and in the experiment with Escherichia coli was 1.38 each time. The entries for the “-log(1/MIC)” value in the experiment on Aspergillus ficuum, in the experiment on Aspergillus parasiticus and in the experiment with Staphylococcus aureus were 1.58, 1.69 and 1.38, respectively.
With `O=C(Nc1ccccc1O)c1ccccc1`, the results for the “pMIC, log(1/MIC)” value with Bacillus subtilis and with Escherichia coli were 0.93 and 1.23, respectively. Further, the entries for the “-log(1/MIC)” value in the experiment with Aspergillus ficuum, with Aspergillus parasiticus and with Staphylococcus aureus were 1.43, 1.23 and 1.11, respectively.
Take `O=C(Nc1ccc(O)cc1)c1ccccc1`: the “pMIC, log(1/MIC)” value with Bacillus subtilis came out at 0.93; in the experiment with Escherichia coli, 1.23. For the same compound, the results for the “-log(1/MIC)” value with Aspergillus ficuum, in the experiment with Aspergillus parasiticus and in the experiment on Staphylococcus aureus were 1.53, 1.24 and 1.23, respectively.
Regarding `O=C(Nc1ccc(O)cc1)c1c(O)ccc2ccccc12`, the “pMIC, log(1/MIC)” value with Bacillus subtilis and with Escherichia coli was 1.35 throughout. For the same compound, the “-log(1/MIC)” value with Aspergillus ficuum was determined as 1.65; with Aspergillus parasiticus, 1.65; in the experiment on Staphylococcus aureus it was 1.23.
For the compound `COc1cccc(C(=O)Nc2ccccc2O)c1[N+](=O)[O-]`, the “pMIC, log(1/MIC)” value in the experiment with Bacillus subtilis and in the experiment with Escherichia coli was 1.41 throughout. Also, the “-log(1/MIC)” value in the experiment on Aspergillus ficuum was found to be 1.71; with Aspergillus parasiticus it was 1.71; in the experiment with Staphylococcus aureus, 1.41.
As for `COC(=O)c1cccc(O)c1NC(=O)c1ccccc1OCc1ccccc1`, the “pMIC, log(1/MIC)” value was determined as 1.48 with Bacillus subtilis and 1.35 in the experiment with Escherichia coli. In addition, the “-log(1/MIC)” value in the experiment with Aspergillus ficuum is reported as 1.78; with Aspergillus parasiticus, 1.83; in the experiment on Staphylococcus aureus it was 1.48.
In the case of `O=C(Nc1ccccc1O)c1c(O)ccc2ccccc12`, the “pMIC, log(1/MIC)” value in the experiment on Bacillus subtilis came out at 1.35; in the experiment with Escherichia coli, 1.29. Moreover, the entries for the “-log(1/MIC)” value with Aspergillus ficuum, in the experiment on Aspergillus parasiticus and in the experiment with Staphylococcus aureus were 1.65, 1.35 and 1.23, respectively.
With `Cc1cccc(C(=O)Nc2ccc(O)cc2)c1`, the “pMIC, log(1/MIC)” value in the experiment with Bacillus subtilis was found to be 1.04; in the experiment with Escherichia coli it was 1.2. In addition, the figures for the “-log(1/MIC)” value with Aspergillus ficuum, in the experiment on Aspergillus parasiticus and in the experiment with Staphylococcus aureus were 1.56, 1.26 and 1.26, respectively.
Consider `O=C(Nc1ccccc1)c1ccccc1OCc1ccccc1`, for which the “pMIC, log(1/MIC)” value with Bacillus subtilis and with Escherichia coli was 1.3 in each case. The “-log(1/MIC)” value in the experiment with Aspergillus ficuum is on record as 1.69; in the experiment on Aspergillus parasiticus, 1.69; in the experiment on Staphylococcus aureus, 1.39.
As for `O=C(Nc1ccccc1O)c1ccc2ccccc2c1O`, the figures for the “pMIC, log(1/MIC)” value with Bacillus subtilis and with Escherichia coli were 1.2 and 1.21, respectively. The “-log(1/MIC)” value in the experiment with Aspergillus ficuum came out at 1.58; with Aspergillus parasiticus, 1.62; with Staphylococcus aureus, 1.25.
The matching figures for `O=C(Nc1ccc(O)cc1)c1cccc(Cl)c1`: 1, 1.17, 1.6, 1.3 and 1.3.
`O=C(Nc1ccccc1O)c1cccc(Cl)c1`: the “pMIC, log(1/MIC)” value with Bacillus subtilis came out at 1.1; with Escherichia coli, 1.2. Further, the “-log(1/MIC)” value in the experiment on Aspergillus ficuum came to 1.6; with Aspergillus parasiticus, 1.3; in the experiment on Staphylococcus aureus it was 1.16.
For the compound `Cc1ccc(C(=O)Nc2ccccc2O)cc1`, the “pMIC, log(1/MIC)” value in the experiment on Bacillus subtilis amounted to 0.96; in the experiment with Escherichia coli, 1.2. The results for the “-log(1/MIC)” value in the experiment with Aspergillus ficuum, in the experiment with Aspergillus parasiticus and with Staphylococcus aureus were 1.56, 1.26 and 1.16, respectively.
Turning to `Cc1ccc(C(=O)Nc2ccc(O)cc2)cc1`, the “pMIC, log(1/MIC)” value with Bacillus subtilis worked out at 0.96; with Escherichia coli, 1.26. The “-log(1/MIC)” value amounted to 1.56 in the experiment on Aspergillus ficuum, 1.32 in the experiment on Aspergillus parasiticus and 1.26 with Staphylococcus aureus.
Regarding `O=C(Nc1ccccc1O)c1cc([N+](=O)[O-])ccc1Cl`, the “pMIC, log(1/MIC)” value with Bacillus subtilis is 1.07; in the experiment on Escherichia coli it was 1.2. For the same compound, the “-log(1/MIC)” value with Aspergillus ficuum is on record as 1.67; in the experiment on Aspergillus parasiticus, 1.52; with Staphylococcus aureus, 1.26.
In the case of `O=C(Nc1ccccc1O)c1ccccc1O`, the “pMIC, log(1/MIC)” value with Bacillus subtilis worked out at 0.96; in the experiment on Escherichia coli, 1.12. Moreover, the results for the “-log(1/MIC)” value in the experiment with Aspergillus ficuum, in the experiment with Aspergillus parasiticus and in the experiment with Staphylococcus aureus were 1.45, 1.2 and 1.26, respectively.
The matching figures for `O=C(Nc1ccccc1O)c1ccccc1Cl`: 1, 1.2, 1.6, 1.3 and 1.3.
In the case of `O=C(Nc1ccc(O)cc1)c1cc([N+](=O)[O-])ccc1Cl`, the “pMIC, log(1/MIC)” value in the experiment with Bacillus subtilis and in the experiment with Escherichia coli was 1.27 each time. Moreover, the “-log(1/MIC)” value in the experiment on Aspergillus ficuum came out at 1.58; with Aspergillus parasiticus, 1.58; in the experiment with Staphylococcus aureus, 1.37.
Regarding `O=C(Nc1ccccc1)c1cc([N+](=O)[O-])ccc1Cl`, the figures for the “pMIC, log(1/MIC)” value in the experiment with Bacillus subtilis and in the experiment with Escherichia coli were 1.15 and 1.2, respectively. The “-log(1/MIC)” value in the experiment on Aspergillus ficuum stood at 1.55; in the experiment with Aspergillus parasiticus, 1.42; in the experiment on Staphylococcus aureus, 1.35.
Consider `Cc1cccc(C(=O)Nc2ccccc2O)c1`, for which the “pMIC, log(1/MIC)” value in the experiment on Bacillus subtilis is recorded as 0.96; with Escherichia coli, 1.26. Moreover, the “-log(1/MIC)” value with Aspergillus ficuum amounted to 1.56; with Aspergillus parasiticus it was 1.3; in the experiment on Staphylococcus aureus, 1.16.
As to `O=C(/C=C/c1ccccc1)Nc1ccc(O)cc1`, the results for the “pMIC, log(1/MIC)” value in the experiment on Bacillus subtilis and with Escherichia coli were 0.98 and 1.16, respectively. The “-log(1/MIC)” value is reported as 1.58 in the experiment on Aspergillus ficuum, 1.58 in the experiment on Aspergillus parasiticus and 1.28 with Staphylococcus aureus.
On to `O=C(Nc1ccccc1)c1ccc2ccccc2c1O`, for which the “pMIC, log(1/MIC)” value in the experiment with Bacillus subtilis turned out to be 1.13; with Escherichia coli, 1.17. In addition, the “-log(1/MIC)” value in the experiment on Aspergillus ficuum is 1.44; in the experiment with Aspergillus parasiticus, 1.3; in the experiment on Staphylococcus aureus, 1.26.
Turning to `O=C(Nc1ccc(O)cc1)c1ccccc1Cl`, the entries for the “pMIC, log(1/MIC)” value with Bacillus subtilis and in the experiment with Escherichia coli were 1 and 1.17, respectively. The “-log(1/MIC)” value in the experiment on Aspergillus ficuum is listed as 1.6; with Aspergillus parasiticus, 1.31; in the experiment with Staphylococcus aureus it was 1.3.
Regarding `COc1cccc(C(=O)Nc2ccc(O)cc2)c1[N+](=O)[O-]`, the “pMIC, log(1/MIC)” value in the experiment with Bacillus subtilis and with Escherichia coli was 1.26 throughout. Besides, the “-log(1/MIC)” value with Aspergillus ficuum stood at 1.36; in the experiment with Aspergillus parasiticus it was 1.53; in the experiment with Staphylococcus aureus, 1.36.
Consider `O=C(Nc1ccccc1)c1c(O)ccc2ccccc12`, for which the “pMIC, log(1/MIC)” value in the experiment on Bacillus subtilis and in the experiment on Escherichia coli was 1.35 each time. In addition, the “-log(1/MIC)” value came to 1.65 with Aspergillus ficuum, 1.65 with Aspergillus parasiticus and 1.35 in the experiment with Staphylococcus aureus.
With `O=C(O)c1cn(C2CC2)c2cc(N3CCNCC3)c(F)cc2c1=O` [CIPROFLOXACIN], in the experiment on Bacillus subtilis, the “pMIC, log(1/MIC)” value is 3.33. Further, the “-log(1/MIC)” value in the experiment on Escherichia coli and with Staphylococcus aureus was 3.33 in each case.
In the case of `O=C(Nc1ccc(O)cc1)c1ccc2ccccc2c1O`, the “pMIC, log(1/MIC)” value was found to be 1.25 with Bacillus subtilis and 1.22 in the experiment on Escherichia coli. Further, the entries for the “-log(1/MIC)” value in the experiment on Aspergillus ficuum, with Aspergillus parasiticus and in the experiment with Staphylococcus aureus were 1.57, 1.62 and 1.32, respectively.
Consider `O=C(O)c1ccccc1O` [SALICYLIC ACID], for which the “-log(1/MIC)” value in the experiment with Aspergillus ficuum and in the experiment with Aspergillus parasiticus was 3.1 throughout.
On to `O=C(Nc1ccc(O)cc1)c1cc([N+](=O)[O-])cc([N+](=O)[O-])c1`, for which the “pMIC, log(1/MIC)” value in the experiment on Bacillus subtilis and with Escherichia coli was 1.38 in each case. Besides, the “-log(1/MIC)” value with Aspergillus ficuum turned out to be 1.69; in the experiment on Aspergillus parasiticus, 1.69; in the experiment with Staphylococcus aureus, 1.38.
